ChEMBL document CHEMBL1142153, “Pharmacokinetics and disposition of CS-023 (RO4908463), a novel parenteral carbapenem, in animals” (Antimicrob Agents Chemother, 2007)

What was measured:
[1] = tested on: Rattus norvegicus; assay: Urinary excretion in rat assessed as radioactivity at 10 mg/kg, iv after 24 h; format: ADME, organism-based, Urine; design: dose 10 mg/kg, route intravenous; settings: in vivo
Method in brief: (§1)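 Rats were dosed i.v. via the tail vein with [14C]CS-023 at 10 mg/kg (4.58 MBq/kg) in saline, then kept in individual metabolic cages for separate urine and feces collection over 7 days. Samples up to 24 h were collected at around 4°C into 0.5 M MOPS pH 6.0, and feces were homogenized. Radioactivity was measured by liquid scintillation counting. Parent drug and metabolite were apportioned by silica TLC (3% NaCl:acetonitrile 2:1) with imaging-plate analysis. n=4.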

[2] = tested on: Rattus norvegicus; assay: Fecal excretion in rat assessed as radioactivity at 10 mg/kg, iv after 24 h; format: ADME, organism-based; design: dose 10 mg/kg, route intravenous; settings: in vivo; method in brief: as §1

Activity [1]: 31.4% | Activity [2]: 1.3%
SMILES: C[C@@H]1[C@H]([C@H](C(=O)O)[C@@H](C)O)N=C(C(=O)O)[C@H]1S[C@H]1C[C@@H](C(=O)N2CC[C@H](NC(=O)CNC(=N)N)C2)N(C)C1
